Results: paper PMC6810698 (European journal of nuclear medicine and molecular imaging, 2019)
Where two headings read alike, the source gives them in different places.

Tests used:
SV2A [1] = molecular target: T1, SV2A (Macaca mulatta, UniProt H9EQH8); type: in vivo, rhesus monkeys (Macaca mulatta); conditions: for Regional distribution volume (VT): 1TC model; for Regional non-displaceable binding potential (BPND): baseline scans (n = 4), reference region centrum semiovale
In short: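 Fasted rhesus monkeys were immobilised with ketamine (10 mg/kg im) and maintained on isoflurane (1.5–2.5% in oxygen). Radiotracer was infused iv over 3 min after a transmission scan, and dynamic list-mode data were collected for 120 min. MR-defined ROIs gave time–activity curves. VT came from a 1TC model with metabolite-corrected arterial plasma input, and BPND from VT with centrum semiovale as reference.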

human SV2A protein = conditions: cited from earlier work
SV2A [2] = molecular target: T1, SV2A; experiment: SV2A occupancy from occupancy plot; type: in vivo, rhesus monkeys (Macaca mulatta); conditions: 0.15 mg/kg UCB-J, 10 min before 5-[^18F]UCB-J injection
In short: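 Baseline and blocking PET scans were run with iv radiotracer and arterial input. Regional VT came from 1TC kinetic modelling. Occupancy was derived from an occupancy plot of baseline regional VT against the baseline-minus-blocking VT difference.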

SV2A [3] = molecular target: T1, SV2A; conditions: same dose of UCB-J (0.15 mg/kg), measured with [^11C]UCB-J; cited from earlier work
[4] = Plasma metabolite analysis; type: in vivo, rhesus monkeys (Macaca mulatta); conditions: 30 min after injection; rhesus monkey arterial plasma; n = 4
[5] = Radiotracer free fraction; type: in vitro ADME, rhesus monkeys (Macaca mulatta); conditions: ultrafiltration; rhesus monkey plasma; n = 4
In short: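 Plasma ultrafiltration was used. fP was taken as filtrate radioactivity concentration divided by total plasma activity, measured in triplicate per scan.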

[6] = baseline scan, centrum semiovale
[7] = baseline scan, cingulate cortex
[8] = baseline scan, nucleus accumbens
[9] = baseline scan, occipital cortex

T1 sequence (H9EQH8 1-742): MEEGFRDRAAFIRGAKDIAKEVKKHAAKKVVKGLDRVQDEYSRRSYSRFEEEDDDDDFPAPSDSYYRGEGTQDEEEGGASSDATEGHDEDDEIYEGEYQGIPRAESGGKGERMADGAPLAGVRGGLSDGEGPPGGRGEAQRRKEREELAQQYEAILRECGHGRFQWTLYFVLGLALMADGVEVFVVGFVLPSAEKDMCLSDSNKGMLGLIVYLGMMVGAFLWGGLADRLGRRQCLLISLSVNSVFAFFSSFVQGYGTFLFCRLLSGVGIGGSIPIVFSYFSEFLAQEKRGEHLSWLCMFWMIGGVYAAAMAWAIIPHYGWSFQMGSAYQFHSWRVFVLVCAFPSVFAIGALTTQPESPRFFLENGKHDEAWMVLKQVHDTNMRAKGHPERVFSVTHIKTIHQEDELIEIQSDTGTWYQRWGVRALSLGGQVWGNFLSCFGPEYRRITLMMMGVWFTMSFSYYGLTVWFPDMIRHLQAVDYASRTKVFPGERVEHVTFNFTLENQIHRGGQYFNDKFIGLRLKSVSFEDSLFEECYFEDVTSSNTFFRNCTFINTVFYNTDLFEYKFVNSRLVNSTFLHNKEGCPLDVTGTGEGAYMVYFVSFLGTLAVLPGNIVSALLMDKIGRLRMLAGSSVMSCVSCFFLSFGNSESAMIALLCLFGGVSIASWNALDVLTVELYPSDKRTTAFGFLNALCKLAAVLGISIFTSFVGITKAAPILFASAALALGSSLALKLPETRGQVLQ

Structure (SMILES) | Regional distribution volume (VT) (SV2A [1]; baseline scan, amygdala) [mL/cm^−3] | Regional distribution volume (VT) (SV2A [1]; baseline scan, brainstem) [mL/cm^−3] | Regional distribution volume (VT) (SV2A [1]; baseline scan, caudate) [mL/cm^−3] | Regional distribution volume (VT) (SV2A [1]; [6]) [mL/cm^−3] | Regional distribution volume (VT) (SV2A [1]; baseline scan, cerebellum) [mL/cm^−3] | Regional distribution volume (VT) (SV2A [1]; [7]) [mL/cm^−3] | Regional distribution volume (VT) (SV2A [1]; baseline scan, frontal cortex) [mL/cm^−3] | Regional distribution volume (VT) (SV2A [1]; baseline scan, globus pallidus) [mL/cm^−3] | Regional distribution volume (VT) (SV2A [1]; baseline scan, hippocampus) [mL/cm^−3] | Regional distribution volume (VT) (SV2A [1]; baseline scan, insula) [mL/cm^−3] | Regional distribution volume (VT) (SV2A [1]; [8]) [mL/cm^−3] | Regional distribution volume (VT) (SV2A [1]; [9]) [mL/cm^−3] | Regional distribution volume (VT) (SV2A [1]; baseline scan, pons) [mL/cm^−3] | Regional distribution volume (VT) (SV2A [1]; baseline scan, putamen) [mL/cm^−3] | Regional distribution volume (VT) (SV2A [1]; baseline scan, temporal cortex) [mL/cm^−3] | Regional distribution volume (VT) (SV2A [1]; baseline scan, thalamus) [mL/cm^−3] | pIC50, binding affinity to human SV2A protein (human SV2A protein) | also measured
Cc1cnccc1CN1C[C@H](c2cc(F)c(F)c([18F])c2)CC1=O [(S)-5-[^18F]3, 4-(3,4-Difluoro-5-(fluoro-^18F)phenyl)-1-((3-methylpyridin-4-yl)methyl)pyrrolidin-2-one] | 5.0 | 5.7 | 6.6 | 6.9 | 5.7 | 7.2 | 7.2 | 6.3 | 5.7 | 6.8 | 6.3 | 6.6 | 6.1 | 6.6 | 6.5 | 6.3 | – | specific binding in brain (SV2A [1]; baseline scan, n = 1): lack of specific binding
Cc1cnccc1CN1C[C@H](c2cc(F)c(F)c(F)c2)CC1=O [(S)-enantiomer] | – | – | – | – | – | – | – | – | – | – | – | – | – | – | – | – | 7.1 | –
Cc1cnccc1CN1C[C@@H](c2cc(F)c(F)c(F)c2)CC1=O [UCB-J] | – | – | – | – | – | – | – | – | – | – | – | – | – | – | – | – | 8.2 | SV2A occupancy by UCB-J (SV2A [2]): 73%; SV2A occupancy by UCB-J (SV2A [3]): 87%
[11CH3]c1cnccc1CN1C[C@@H](c2cc(F)c(F)c(F)c2)CC1=O [[^11C]UCB-J] | 24.1 ± 2.2 | 20.1 ± 2.8 | 40.3 ± 6.1 | 11.1 ± 1.6 | 30.5 ± 3.5 | 47.3 ± 7.5 | 48.9 ± 7.4 | 24.5 ± 3.1 | 31.3 ± 2.3 | 47.7 ± 7.5 | 45.7 ± 6.2 | 45.1 ± 6.9 | 19.8 ± 2.7 | 40.1 ± 6.8 | 42.8 ± 6.7 | 36.2 ± 5.2 | – | intact parent radiotracer in plasma (parent fraction) [4]: 47 ± 12%; plasma free fraction (fp) [5]: 43 ± 5%; Regional non-displaceable binding potential (BPND) (SV2A [1]; amygdala): 1.2 ± 0.4; Regional non-displaceable binding potential (BPND) (SV2A [1]; brainstem): 0.8 ± 0.2; Regional non-displaceable binding potential (BPND) (SV2A [1]; caudate): 2.7 ± 0.7; Regional non-displaceable binding potential (BPND) (SV2A [1]; cerebellum): 1.8 ± 0.3; Regional non-displaceable binding potential (BPND) (SV2A [1]; cingulate cortex): 3.3 ± 0.9; Regional non-displaceable binding potential (BPND) (SV2A [1]; frontal cortex): 3.5 ± 0.9; Regional non-displaceable binding potential (BPND) (SV2A [1]; globus pallidus): 1.2 ± 0.2; Regional non-displaceable binding potential (BPND) (SV2A [1]; hippocampus): 1.9 ± 0.3; Regional non-displaceable binding potential (BPND) (SV2A [1]; insula): 3.3 ± 0.8; Regional non-displaceable binding potential (BPND) (SV2A [1]; nucleus accumbens): 3.2 ± 0.7; Regional non-displaceable binding potential (BPND) (SV2A [1]; occipital cortex): 3.1 ± 0.7; Regional non-displaceable binding potential (BPND) (SV2A [1]; pons): 0.8 ± 0.2; Regional non-displaceable binding potential (BPND) (SV2A [1]; putamen): 2.6 ± 0.5; Regional non-displaceable binding potential (BPND) (SV2A [1]; temporal cortex): 2.9 ± 0.6; Regional non-displaceable binding potential (BPND) (SV2A [1]; thalamus): 2.3 ± 0.7; BPND values in all brain regions (SV2A [1]; baseline scans, all brain regions): > 0.75
CC[C@@H](C(N)=O)N1CCCC1=O [levetiracetam] | – | – | – | – | – | – | – | – | – | – | – | – | – | – | – | – | – | displacement of [^18F]UCB-J binding (SV2A [1]; levetiracetam 30 mg/kg i.v. at 90 min after radiotracer administration, 180-min scan with 5-[^18F]UCB-J): rapid reduction in radiotracer binding
